Lipid droplet = modulators of hepatic lipid droplet formation; 0.4% of 240,000 active; AML12 mouse hepatocytes, oleate lipid droplets, BODIPY imaging; inhibition, % at 6.5 µM;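 active = lipid droplet intensity inhibited by at least 50%, with more than 500 cells counted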
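Technique: fluorescence imaging, 20x objective, two fields per well / Assay system: AML12 hepatocytes (mouse) / Measure: % inhibition of lipid droplet signal / Doses: 6.5 µM single-point dosing / Incubation: overnight exposure / Reagent: 100 µM oleic acid challenge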
ADAM17 inh = ADAM17 inhibition, QFRET primary screen; recombinant ADAM17, EDANS/DABCYL FRET peptide cleavage; inhibition, % at 6.95 µM; 0.83% of 370,000 active; AID 720648;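 active = inhibition above the mean of compounds lying between control limits plus 3 SD, set per campaign, cut at about 8.5% in these data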;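 also: 0% = DMSO-only wells as the low control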
Target sequence (P78536 215-824 limits assumed): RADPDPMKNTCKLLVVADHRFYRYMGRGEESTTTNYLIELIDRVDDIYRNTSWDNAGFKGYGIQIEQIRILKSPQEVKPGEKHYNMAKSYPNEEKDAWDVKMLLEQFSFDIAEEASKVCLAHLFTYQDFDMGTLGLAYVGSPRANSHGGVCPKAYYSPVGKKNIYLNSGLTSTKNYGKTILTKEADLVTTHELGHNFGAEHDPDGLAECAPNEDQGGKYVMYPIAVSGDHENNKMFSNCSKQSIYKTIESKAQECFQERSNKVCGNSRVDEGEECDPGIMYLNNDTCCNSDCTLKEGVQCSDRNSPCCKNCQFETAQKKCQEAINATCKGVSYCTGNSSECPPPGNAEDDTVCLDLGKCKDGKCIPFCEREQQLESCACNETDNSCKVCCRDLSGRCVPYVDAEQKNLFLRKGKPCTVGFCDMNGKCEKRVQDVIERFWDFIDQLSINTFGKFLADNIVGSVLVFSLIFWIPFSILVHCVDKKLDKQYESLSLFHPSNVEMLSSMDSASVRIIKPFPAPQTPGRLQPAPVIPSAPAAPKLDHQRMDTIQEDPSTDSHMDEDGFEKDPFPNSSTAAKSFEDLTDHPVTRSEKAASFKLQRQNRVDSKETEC
V-ATPase pH = alters yeast V-ATPase proton transport | S. cerevisiae, pHLuorin cytosolic pH fluorescence | response, % at 10 µM | 0.37% of 350,000 active; in the data active = response mostly above about 7.3%, no sharp cut-off; inactive = mostly below about 5.4%; also: actives read high
aDG glyco up = increases alpha dystroglycan glycosylation; Pro5-aDG cells, alpha-DG glycosylation AlphaScreen (IIH6); 0% Pro5, 100% B10-LARGE cell signal; activation, % at 10 µM; 0.22% of 360,000 active; AID 624168;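 active = activation of at least 8% versus controls, or a plate z-score of at least 8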;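 also: Pro5 are CHO cells carrying HIG-tagged alpha-DG that lacks glycosylation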
ADAM10 inh = inhibits human ADAM10; AID 720582; 0.62% of 370,000 active; O14672; recombinant ADAM10, EDANS/DABCYL FRET peptide cleavage, 3 h; inhibition, % at 7 µM;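 active = inhibition above a per-campaign cutoff equal to the mean of compounds falling between control-based bounds plus 3 SD, cut at about 20% in these data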;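 also: 0% = DMSO wells while the 100% control is not disclosed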
MPTP inh = inhibitors of mitochondrial permeability transition pore; isolated mouse mitochondria, Ca2+ swelling absorbance, 30 min; inhibition, % at 10 µM; 1.4% of 360,000 active; AID 602449;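 active = inhibition of 50% or more, scaled per plate between neutral and stimulator controls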;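 also: 0% = DMSO wells given calcium and 100% = 1 mM EGTA wells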
Hep lipid conf = confirmation of inhibitors of hepatic lipid droplet formation; inhibition, % at 5.2 µM; 65% of 870 active; AML12 mouse hepatocytes, BODIPY lipid droplet imaging; droplets induced with 100 µM oleic acid; shares compounds with Lipid droplet;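 active = inhibition of lipid droplet metric at least 50%, with more than 300 cells in each of four replicates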;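 also: plate controls were DMSO with oleic acid for no effect and 5 µM Triacsin-C for full effect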
AML12 tox img = AML12 hepatocyte cytotoxicity (counter-screen); shares compounds with Lipid droplet; AID 463200; AML12 mouse hepatocytes, DAPI nuclear morphology cytotoxicity imaging; stronger effect = higher value; cells fed 100 µM oleate overnight; 3% of 870 active; z-score at 5 µM; in the data active = z-score above about 6.3;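 also: compound exposure lasted overnight at 37 °C before fixation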
AML12 tox ATP = confirmation of cytotoxicity in AML12 mouse hepatocytes; shares compounds with Lipid droplet; AML12 mouse hepatocyte viability, ATP luminescence; cells loaded with 100 µM oleic acid; AID 463219; 530 tested, under 10 active; cytotoxicity, % at 50 µM;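 active = cytotoxicity above 50% in each of four replicates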;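 also: compound exposure lasted overnight at 37 °C before the ATP read; 0% = DMSO-treated cells and 100% = wells with no cells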
Starred values were filed as active, the others as inactive. The list is not random: actives were taken first. Their share in the collection is about 3.1%.

`CC(C(=O)NCc1ccco1)n1ccc2cc(S(=O)(=O)N3CCCC3)ccc21` (stereo unspecified) gave Lipid droplet 2, ADAM17 inh 5, V-ATPase pH 4, aDG glyco up 0, ADAM10 inh 0 and MPTP inh -2.
Screening Nc1nc(-c2ccccc2)c(-c2ccccc2)s1 returned ADAM17 inh 6, V-ATPase pH -2, aDG glyco up 0, ADAM10 inh 6 and MPTP inh -2.
Screening Cc1ccc2nc(Nc3ccc(F)cc3)c3nncn3c2c1 returned Lipid droplet 59*, ADAM17 inh -2, V-ATPase pH -3, aDG glyco up 0, ADAM10 inh 1, MPTP inh -1, Hep lipid conf 58, AML12 tox img -0.34 and AML12 tox ATP 17.
`COc1cccc(-c2cc(C(=O)Nc3ccc([N+](=O)[O-])cn3)c3ccccc3n2)c1` gave Lipid droplet 57*, ADAM17 inh 8, V-ATPase pH -1, aDG glyco up -1, ADAM10 inh 11, MPTP inh 4, Hep lipid conf 75*, AML12 tox img -0.6 and AML12 tox ATP 12.
Screening Cc1cc(O)c(C)c(O)c1/C=N/NC(=O)c1cccnc1 returned Lipid droplet 59*, ADAM17 inh 5, V-ATPase pH 2, aDG glyco up 0, ADAM10 inh 0, MPTP inh 1, Hep lipid conf 0 and AML12 tox img -1.1.
CCOc1ccc(-c2csc(NNC3=NCCCCC3)n2)cc1 was read as Lipid droplet 84*, ADAM17 inh 1, V-ATPase pH -3, aDG glyco up 0, ADAM10 inh -3, MPTP inh 0, Hep lipid conf 111*, AML12 tox img -0.65 and AML12 tox ATP 15.
COc1ccc2c(c1)CN1C(=O)N(CC(C)C)S(=O)(=O)CC21 (stereo unspecified) was read as ADAM17 inh -4 and ADAM10 inh -6.
Screening CCN(CC)c1ccc(/C=C2\CCC(/C=C(\C#N)C(=O)Nc3ccccc3F)=C2N2CCOCC2)cc1 returned Lipid droplet 101*, ADAM17 inh -2, V-ATPase pH -11, aDG glyco up 0, ADAM10 inh -3, MPTP inh 36, Hep lipid conf 96*, AML12 tox img 0.003 and AML12 tox ATP -10.
For CC(=O)C1=C(C)NC(SCSc2ccccc2)=C(C#N)C1c1cccnc1 (stereo unspecified) the results were Lipid droplet 59*, Hep lipid conf 79*, AML12 tox img 0.91 and AML12 tox ATP -7.
For COc1ccc(-n2c(SCc3cccc4ccccc34)nnc2-c2ccccc2)cc1 the results were ADAM17 inh 3 and ADAM10 inh 6.
For CN(Cc1ccccc1)C(=O)OCc1cn(Cc2ccc(Cl)cc2)nn1 the results were ADAM17 inh -1 and ADAM10 inh 2.
`N#CCC[C@H]1CC[C@]2(CCCN(C(=O)C3CCCC3)C2)O1` gave ADAM17 inh 3 and ADAM10 inh 5.
Screening CN1CCN(S(=O)(=O)c2cccc(C(=O)N(C)Cc3cccs3)c2)CC1 returned ADAM17 inh 6, V-ATPase pH 4, aDG glyco up 0, ADAM10 inh 5 and MPTP inh -1.
COc1ncccc1C(=O)NC1CCCc2c1cnn2-c1ccc(C)c(C)c1 (stereo unspecified) was read as Lipid droplet 58*, ADAM17 inh -2, V-ATPase pH -2, aDG glyco up 0, ADAM10 inh -7, MPTP inh 0, Hep lipid conf 92*, AML12 tox img -0.4 and AML12 tox ATP -1.

Screening results as filed in PubChem BioAssay.
